pIC50, pKd: −log10 of the molar value. Where “and” joins values, the source holds several entries; their conditions need not be identical. Equal values may be shown once.
Experiments:
S97A TtClpP = S97A TtClpP (Thermus thermophilus, UniProt Q5SKM8, S97A); type: binding; details: 2 mM bortezomib, S97A TtClpP 250 μM, 60°C
TtClpP [1] = molecular target: T1, TtClpP (Thermus thermophilus, UniProt Q5SKM8); experiment: Dynamic light scattering, hydrodynamic radius of TtClpP; details: 5 mM bortezomib; for hydrodynamic radius Rhyd of TtClpP: TtClpP 3 μM
Summary of the method: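 TtClpP (3 μM) was measured in 100 mM tris (pH 8.5), 100 mM NaCl and 5% glycerol, with no additive or with 5 mM bortezomib added, at 25° or 45°C. Each condition was run in triplicate, three times for each of two TtClpP samples. Hydrodynamic radius is the average of these replicates.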

proteasome = details: cited from earlier work
MtbClpP1P2 complex [2] = molecular target: T2, MtbClpP1P2 complex (Mycobacterium tuberculosis, UniProt P9WPC3+P9WPC5); experiment: MtbClpP1P2 peptidase activity; type: biochemical
TtClpP [3] = molecular target: T1, TtClpP; experiment: Isothermal titration calorimetry fitted to the MWC model; type: binding
Summary of the method: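 TtClpP (10 μM, cell) was titrated with test compound (1.4 mM, syringe) in 50 mM Hepes (pH 7.6) and 50 mM NaCl at 25°, 35° and 45°C. Solutions were degassed. Each run used 19 injections 150 s apart with stirring at 750 rpm, in replicates. Integrated heats were fitted by nonlinear least squares to an MWC model with 14 identical single-site subunits. The fit gave KR, KT, γ, enthalpies and active fraction N.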

TtClpP [4] = molecular target: T1, TtClpP; experiment: MAS solid-state NMR chemical shift perturbations; type: binding; details: 10 mM bortezomib, sedimented TtClpP
MtbClpXP1P2 complex = details: in vivo cell screen; cited from earlier work
TtClpP [5] = molecular target: T1, TtClpP; experiment: TAMRA-FP labeling of TtClpP active-site serines; type: biochemical; details: TAMRA-FP 5 μM, TtClpP 1 mg/ml, bortezomib 100 μM
TtClpP [6] = molecular target: T1, TtClpP; experiment: Solution-state methyl NMR of Ile-δ1-CH3-labeled TtClpP; type: binding; details: 2 mM bortezomib, TtClpP 250 μM, 60°C
Summary of the method: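 Uniformly 2H,15N-labelled TtClpP carrying Ile-δ1-13CH3 labels, and its S97A mutant, were used. Protein was expressed in D2O and refolded from urea-solubilised inclusion bodies by NiNTA and SEC. Protein (250 μM) was mixed with 2 mM test compound or the DMSO equivalent in 100 mM tris (pH 8.5), 100 mM NaCl and 5% glycerol. 2D SOFAST-methyl-TROSY spectra were recorded at 700 MHz and 60°C, for 10–120 min per sample.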

TtClpP [7] = molecular target: T1, TtClpP; experiment: FtsZ degradation by TtClpP, SDS-gel electrophoresis; type: biochemical; details: 200 μM and 2 mM bortezomib, 37°C, TtClpP 1 μM complex
Summary of the method: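 Purified intrinsically disordered E. coli FtsZ (20 μM) was incubated at 37°C with TtClpP14 (1 μM) and the stated test-compound concentrations. Aliquots were withdrawn at set time points and resolved on a 15% SDS gel to follow FtsZ loss.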

TtClpP with TtClpX = TtClpP with TtClpX (Thermus thermophilus, UniProt Q5SKM8); experiment: TtClpP peptidase activity in the presence of TtClpX; type: biochemical
Summary of the method: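 N-terminally truncated TtClpX and TtClpP were expressed in E. coli BL21RIL and purified by NiNTA and SEC. Concentrations are given as hexamer and tetradecamer. TtClpP (0.1 μM complex) was mixed with TtClpX at varying ClpX6/ClpP14 molar ratios in 50 mM Hepes (pH 7.6) and 50 mM NaCl, without or with 10 μM test compound. PKMamc hydrolysis was read at 340/462 nm, at 60°C unless otherwise indicated. The ratio giving half-maximal activation was derived from activation plotted against molar ratio.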

TtClpP [8] = molecular target: T1, TtClpP; experiment: FITC-casein degradation by TtClpP; type: biochemical; details: TtClpP 0.1 μM complex
Summary of the method: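 FITC-casein, passed over a G25 column to remove free fluorescein, was used at 0.15 μM with TtClpP14 (0.1 μM). Test compound was added at a range of concentrations. Fluorescence rise was monitored at 440-nm excitation, 509-nm emission and 495-nm cutoff. Initial degradation rates after temperature equilibration were plotted against compound concentration.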

EcClpP = EcClpP (Escherichia coli, UniProt P0A6G7); experiment: EcClpP peptidase activity, PKMamc degradation; type: biochemical
Summary of the method: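 Purified E. coli ClpP was mixed in 50 mM Hepes (pH 7.6) and 50 mM NaCl with the fluorogenic tripeptide PKMamc (100 μM working concentration) and test compound, or a matching DMSO volume. AMC release was read at 340-nm excitation and 462-nm emission at defined intervals. An apparent IC50 was derived from peptidase activity.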

TtClpP [9] = molecular target: T1, TtClpP; experiment: TtClpP peptidase activity, PKMamc degradation; type: biochemical; details: Fig. 1B
MtbClpP1P2 complex [10] = molecular target: T2, MtbClpP1P2 complex; details: cited from earlier work
[11] = 35°C, absolute error 0.3 kcal/mol
[12] = 45°C, absolute error 0.3 kcal/mol

Compound: CC(C)C[C@H](NC(=O)[C@H](Cc1ccccc1)NC(=O)c1cnccn1)B(O)O [bortezomib]
- spectral changes of the S97A mutant (S97A TtClpP): no spectral changes were observed
- increase in Rhyd of TtClpP on addition of bortezomib (TtClpP [1]): approximately 8 Å
- hydrodynamic radius Rhyd of TtClpP (TtClpP [1]; 25°C): 6.673 ± 0.192 nm and 6.67 nm
- hydrodynamic radius Rhyd of TtClpP (TtClpP [1]; 45°C): 6.702 ± 0.176 nm
- affinity for the chymotrypsin-like sites of the proteasome (proteasome): nanomolar affinity
- effect on the chymotrypsin site of the proteasome (proteasome): inhibits efficiently
- effect on the trypsin site of the proteasome (proteasome): paradoxical activation
- effect on MtbClpP1P2 peptidase activity (MtbClpP1P2 complex [2]): could also activate the peptidase activity of the MtbClpP1P2 complex
- KT, association constant for the tense state (TtClpP [3]; 25°C): No apparent cooperativity
- N, fraction of active or binding-competent protein (TtClpP [3]; 25°C): 0.97
- ΔHT, binding enthalpy of the T state (TtClpP [3]; 25°C): No apparent cooperativity
- ΔHγ, conformational enthalpy between R and T conformations (TtClpP [3]; 25°C): No apparent cooperativity
- γ, equilibrium constant between R and T conformations in the absence of the ligand (TtClpP [3]; 25°C): No apparent cooperativity
- ΔHR, binding enthalpy of the R state (TtClpP [3]; 25°C, absolute error 0.3 kcal/mol): -0.5 kcal/mol
- N, fraction of active or binding-competent protein (TtClpP [3]; 35°C): 0.97
- ΔHR, binding enthalpy of the R state (TtClpP [3]; [11]): -0.9 kcal/mol
- ΔHT, binding enthalpy of the T state (TtClpP [3]; [11]): -0.1 kcal/mol
- ΔHγ, conformational enthalpy between R and T conformations (TtClpP [3]; [11]): -0.3 kcal/mol
- KT, association constant for the tense state (TtClpP [3]; 35°C, relative error 30%): 28000 M⁻¹
- γ, equilibrium constant between R and T conformations in the absence of the ligand (TtClpP [3]; 35°C, relative error 30%): 3.3
- N, fraction of active or binding-competent protein (TtClpP [3]; 45°C): 1.00
- ΔHR, binding enthalpy of the R state (TtClpP [3]; [12]): -1.5 kcal/mol
- ΔHT, binding enthalpy of the T state (TtClpP [3]; [12]): -0.3 kcal/mol
- ΔHγ, conformational enthalpy between R and T conformations (TtClpP [3]; [12]): -0.2 kcal/mol
- KR, association constant for the relaxed state (TtClpP [3]; 45°C, relative error 30%): 65000 M⁻¹
- KT, association constant for the tense state (TtClpP [3]; 45°C, relative error 30%): 25000 M⁻¹
- pKd (TtClpP [3]; Kd,R = KR^−1, R state, higher affinity): 4.82
- pKd (TtClpP [3]; Kd,T = KT^−1, T state, lower affinity): 4.40
- free bortezomib concentration at the R↔T crossover point (TtClpP [3]; R and T equally populated, MWC model): around 2 μM
- chemical shift perturbations on addition of bortezomib (TtClpP [4]): bortezomib interacts with the active site
- effect on GFPssrA degradation by the MtbClpXP1P2 complex (MtbClpXP1P2 complex): inhibitor of GFPssrA degradation
- TAMRA-FP labeling of TtClpP (TtClpP [5]): failed to observe any increase of TAMRA-FP labeling
- binding to wild-type TtClpP by spectral changes (TtClpP [6]): unambiguously confirms binding
- FtsZ degradation by TtClpP (TtClpP [7]): degradation of FtsZ was observed
- effect on TtClpP peptidase activity in the presence of ClpX (TtClpP with TtClpX; bortezomib 10 μM, PKM-amc 100 μM): acted as an inhibitor
- ClpX6/ClpP14 ratio at half-maximal peptidase activity (TtClpP with TtClpX; bortezomib-loaded TtClpP, bortezomib 10 μM): 2.4 ± 0.3 and 2.4
- TtClpX6 concentration at half-maximal activation (TtClpP with TtClpX; in the presence of bortezomib, ratio 2.4): 120 nM
- concentration dependence of FITC-casein degradation activation (TtClpP [8]): linear and no reduction of the activation was observed up to 100 μM
- effect on FITC-casein degradation (TtClpP [8]; FITC-casein 0.15 μM): a striking activation was observed
- pIC50 (EcClpP): 5.80

Compound: NC(N)=O [urea]
- TAMRA-FP labeling of TtClpP (TtClpP [5]): reduced the amount of TAMRA bound to ClpP

Compound: O=c1oc(Cl)c(Cl)c2ccccc12 [DCC, dichloroisocoumarin]
- TAMRA-FP labeling of TtClpP (TtClpP [5]): reduced the amount of TAMRA bound to ClpP

Compound: Bz-LL
- activation of TtClpP peptidase activity compared with bortezomib (TtClpP [9]): capable to activate TtClpP, albeit with lower efficiency
- activation of MtbClpP1P2 (MtbClpP1P2 complex [10]): most potent of these activators in Mtb
